In ChEMBL document CHEMBL3627612, “Hirsutinolide Series Inhibit Stat3 Activity, Alter GCN1, MAP1B, Hsp105, G6PD, Vimentin, TrxR1, and Importin α-2 Expression, and Induce Antitumor Effects against Human Glioma” (J Med Chem, 2015) one finds inhibition, Activity and fold change (FC) data, which are given here for three compounds.

Calls of active or inactive are those of the source. The rule behind the calls is not given here.

A short description of data set [1]: Antiproliferative activity against human U251MG cells at 5 uM for 72 hrs by cyquant assay. Type of data set: functional. The following applies: U-251, 72 h. The method, boiled down: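 CyQuant proliferation assay after 72 h compound exposure of cultured cells; relative viability normalized to DMSO-treated control; IC50 values derived. Glioma lines grown in RPMI or DMEM with 10% FBS and 1% nonessential amino acids.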

Data set [2] concerns MDA-MB-231. Nature of the data set: Antiproliferative activity against human MDA-MB-231 cells at 5 uM for 72 hrs by cyquant assay. Format: functional, cell-based.
Data set [3] concerns U-251. Put plainly: Antimitotic activity in human U251MG cells assessed as defect in chromatid structure at 8 uM after 15 hrs confocal microscopic analysis. Format: functional, cell-based. The method, boiled down:
(§1)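 U251MG on coverslips synchronized by double thymidine block (2 mM), released 9 h, treated 15 h (8 μM; paclitaxel 100 nM). Fixed 4% paraformaldehyde, digitonin-permeabilized, BSA-blocked, stained for β-tubulin and MAP1B with DAPI counterstain; chromatid structure and segregation scored by confocal microscopy.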

Data set [4] concerns U-251. Put plainly: Antimitotic activity in human U251MG cells assessed as defect in sister chromatid segragation at 8 uM after 15 hrs confocal microscopic analysis. Type of data set: functional, cell-based. Summed up:
as §1

In data set [5] the test system is Glioma cell. Nature of the data set: Effect on cell morphology in human Glioma (G22) patient derived xenograft cells assessed as cell disaggregation of spheroids at 5 uM for 24 hrs measured after 48 to 96 hrs by inverted fluorescence microscope analysis in presence of matrigel. Format: functional. The method, boiled down:
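G22 patient-derived xenograft glioma cells seeded at 1,000 cells/well in ultra-low-binding round-bottom wells, grown 48 h into 3D spheroids, then treated once with 5 μM compound or DMSO; matrigel added after 24 h. Spheroids imaged at 5× magnification on an inverted fluorescence microscope every 24 h for up to 120 h.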

Data set [6] deals with Microtubule-associated protein 1B (Homo sapiens) (UniProt P46821). Put plainly: Decrease in MAP1B expression in human U251MG cells at 5 uM for 1 hr by mass spectrometry relative to control. Format: functional, cell-based. The following applies: U-251. The method, boiled down:
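U251MG cells treated 1 h with 5 μM compound; whole-cell lysates analyzed by global proteomics mass spectrometry; protein levels expressed relative to DMSO-treated cells.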

The nature of data set [7]: Decrease in TrxR1 expression in human U251MG cells at 5 uM for 2 hrs by immunoblot analysis. Type of data set: functional, cell-based. The following applies: U-251.
In data set [8] the target is Stalled ribosome sensor GCN1 (Homo sapiens) (UniProt Q92616). Nature of the data set: Decrease in GCN1 expression in human U373MG cells at 5 uM for 2 hrs by immunoblot analysis. Format: functional, cell-based. Particulars: U-373MG ATCC.
For data set [9], the target named is Heat shock protein 105 kDa (Homo sapiens) (UniProt Q92598). Nature of the data set: Decrease in Hsp105 expression in human U373MG cells at 5 uM for 2 hrs by immunoblot analysis. Format: functional, cell-based. The following applies: U-373MG ATCC.
Data set [10] is described as follows: Decrease in TrxR1 expression in human U373MG cells at 5 uM for 2 hrs by immunoblot analysis. Format: functional, cell-based. Particulars: U-373MG ATCC.
A short description of data set [11]: Decrease in vimentin expression in human U373MG cells at 5 uM for 2 hrs by immunoblot analysis. Type of data set: functional, cell-based. The following applies: U-373MG ATCC.
The target of data set [12] is Stalled ribosome sensor GCN1 (Homo sapiens) (UniProt Q92616). Put plainly: Decrease in GCN1 expression in human Glioma (G22) patient derived xenograft cells at 5 uM for 2 hrs by immunoblot analysis. The following applies: Glioma cell. Type of data set: functional.
Data set [13] can be described thus: Decrease in TrxR1 expression in human Glioma (G22) patient derived xenograft cells at 5 uM for 2 hrs by immunoblot analysis. Type of data set: functional. Particulars: Glioma cell.
Data set [14] addresses Microtubule-associated protein 1B (Homo sapiens) (UniProt P46821). Nature of the data set: Decrease in MAP1B expression in human Glioma (G22) patient derived xenograft cells at 5 uM for 2 hrs by immunoblot analysis. Type of data set: functional. Particulars: Glioma cell.
Data set [15] has as its system U-251. Put plainly: Antitumor activity against human U251MG cells xenografted in mouse assessed as decrease in tumor growth at 2 mg/kg three times a week for 33 days administered via oral gavage. Type of data set: functional, organism-based. Summed up:
(§2)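 Female athymic nude mice, 4 weeks old, given subcutaneous flank injections of 7.3×10^6 U251MG cells in PBS/matrigel; dosing began at 170–250 mm3 tumors (day 20). Oral gavage 2 mg/kg, vehicle 1% DMSO, for 33 days. Caliper volumes V = 0.52×a²×b, compared with vehicle by paired t test; tumor lysates immunoblotted for pStat3, Stat3, GAPDH.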

Data set [16] deals with U-251. Put plainly: Antitumor activity against human U251MG cells xenografted in mouse assessed as decrease in Stat3 level in tumor at 2 mg/kg three times a week for 33 days administered via oral gavage by immunoblot analysis. Format: functional, organism-based. Summed up: as §2
Data set [17] deals with Mus musculus. Nature of the data set: Toxicity in mouse xenografted with U251MG cells assessed as effect on body weight at 2 mg/kg three times a week for 33 days administered via oral gavage. Type of data set: organism-based, U-251. The following applies: in vivo, 792 h. Summed up:
(§3)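 Four-week-old female athymic nude mice, injected subcutaneously in the left flank with 7.3×10^6 U251MG cells in PBS/matrigel (1:1). Tumors of 170–250 mm^3 formed by day 20, and groups were matched for mean size. Dosing was 2 mg/kg by oral gavage, three times weekly for 33 days, with 1% DMSO vehicle. Animals were monitored daily and weighed every 3 days.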

Data set [18] concerns Mus musculus. Nature of the data set: Toxicity in mouse xenografted with U251MG cells assessed as loss of appetite at 2 mg/kg three times a week for 33 days administered via oral gavage. Format: organism-based, U-251. The following applies: in vivo, 792 h. The method, boiled down:
as §3

For data set [19], the system named is Mus musculus. Nature of the data set: Toxicity in mouse xenografted with U251MG cells assessed as activity at 2 mg/kg three times a week for 33 days administered via oral gavage. Format: organism-based, U-251. Particulars: in vivo, 792 h. The method, boiled down:
as §3

Data set [20] concerns Mus musculus. Put plainly: Toxicity in mouse xenografted with U251MG cells assessed as lethargy at 2 mg/kg three times a week for 33 days administered via oral gavage. Particulars: in vivo, 792 h. Type of data set: organism-based, U-251. Summed up:
as §3

The target in data set [21] is Signal transducer and activator of transcription 3 (Mus musculus) (UniProt P42227). Put plainly: Inhibition of Stat3 dimer DNA binding activity in mouse NIH3T3/vSrc nuclear extract at 5 uM preincubated for 30 mins followed by addition of radiolabeled probe hSIE for 30 mins by EMSA.
For data set [22], the target named is T1, Signal transducer and activator of transcription 3 (Homo sapiens, UniProt P40763). Put plainly: Inhibition of Stat3 activity in human U251MG cells assessed as phosphorylated Stat3 level after 2 hrs by immunoblot analysis. Format: cell-based. The following applies: U-251. The method, boiled down:
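U251MG cells treated with 5 μM compound for 0–24 h, or with 0–5 μM for 2 h. Whole-cell lysates immunoblotted for pStat3, Stat3, GAPDH. Control was 0.025% DMSO-treated cells.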

The target in data set [23] is T1, Signal transducer and activator of transcription 3. Put plainly: Inhibition of Stat3 dimer DNA binding activity in human U251MG cells nuclear extract at 5 uM after 0.5 to 24 hrs by EMSA using radiolabeled probe hSIE. Format: cell-based. The following applies: U-251. Summed up:
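Sub-confluent U251MG or U373MG cells treated with compound (5 μM for 0–24 h, or 0–5 μM for 1.5 h). Stat3:DNA bands scanned, quantified and plotted against concentration to derive IC50. Controls were 0.025% DMSO.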

In data set [24] the target is Signal transducer and activator of transcription 3 (Mus musculus) (UniProt P42227). Put plainly: Inhibition of EGF-induced Stat3 phosphorylation in mouse NIH3T3 cells expressing human EGFR at 5 uM preincubated for 3 hrs followed by stimulation with 1 ug/ml EGF for 12 mins by immunoblot analysis. Type of data set: cell-based. Summed up:
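NIH3T3/hEGFR fibroblasts pretreated with or without 5 μM compound for 3 h, then stimulated with 1 μg/ml EGF for 12 min. Whole-cell lysates of equal total protein immunoblotted for phospho and total Stat3, Stat1, Stat5, Erk1/2. Controls were 0.025% DMSO-treated cells. Representative of 2–4 independent determinations.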

Data set [25] relates to U-251. Nature of the data set: Effect on PTP1B expression in human U251MG cells at 5 uM after 0.5 to 24 hrs by immunoblot analysis. Format: functional, cell-based. The method, boiled down: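 U251MG cells treated with 5 μM compound for 0–24 h; whole-cell lysates of equal total protein immunoblotted. Controls were 0.025% DMSO-treated cells. Representative of 2–4 independent determinations.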

Sequence of Stalled ribosome sensor GCN1 (Homo sapiens) (Q92616 whole entry): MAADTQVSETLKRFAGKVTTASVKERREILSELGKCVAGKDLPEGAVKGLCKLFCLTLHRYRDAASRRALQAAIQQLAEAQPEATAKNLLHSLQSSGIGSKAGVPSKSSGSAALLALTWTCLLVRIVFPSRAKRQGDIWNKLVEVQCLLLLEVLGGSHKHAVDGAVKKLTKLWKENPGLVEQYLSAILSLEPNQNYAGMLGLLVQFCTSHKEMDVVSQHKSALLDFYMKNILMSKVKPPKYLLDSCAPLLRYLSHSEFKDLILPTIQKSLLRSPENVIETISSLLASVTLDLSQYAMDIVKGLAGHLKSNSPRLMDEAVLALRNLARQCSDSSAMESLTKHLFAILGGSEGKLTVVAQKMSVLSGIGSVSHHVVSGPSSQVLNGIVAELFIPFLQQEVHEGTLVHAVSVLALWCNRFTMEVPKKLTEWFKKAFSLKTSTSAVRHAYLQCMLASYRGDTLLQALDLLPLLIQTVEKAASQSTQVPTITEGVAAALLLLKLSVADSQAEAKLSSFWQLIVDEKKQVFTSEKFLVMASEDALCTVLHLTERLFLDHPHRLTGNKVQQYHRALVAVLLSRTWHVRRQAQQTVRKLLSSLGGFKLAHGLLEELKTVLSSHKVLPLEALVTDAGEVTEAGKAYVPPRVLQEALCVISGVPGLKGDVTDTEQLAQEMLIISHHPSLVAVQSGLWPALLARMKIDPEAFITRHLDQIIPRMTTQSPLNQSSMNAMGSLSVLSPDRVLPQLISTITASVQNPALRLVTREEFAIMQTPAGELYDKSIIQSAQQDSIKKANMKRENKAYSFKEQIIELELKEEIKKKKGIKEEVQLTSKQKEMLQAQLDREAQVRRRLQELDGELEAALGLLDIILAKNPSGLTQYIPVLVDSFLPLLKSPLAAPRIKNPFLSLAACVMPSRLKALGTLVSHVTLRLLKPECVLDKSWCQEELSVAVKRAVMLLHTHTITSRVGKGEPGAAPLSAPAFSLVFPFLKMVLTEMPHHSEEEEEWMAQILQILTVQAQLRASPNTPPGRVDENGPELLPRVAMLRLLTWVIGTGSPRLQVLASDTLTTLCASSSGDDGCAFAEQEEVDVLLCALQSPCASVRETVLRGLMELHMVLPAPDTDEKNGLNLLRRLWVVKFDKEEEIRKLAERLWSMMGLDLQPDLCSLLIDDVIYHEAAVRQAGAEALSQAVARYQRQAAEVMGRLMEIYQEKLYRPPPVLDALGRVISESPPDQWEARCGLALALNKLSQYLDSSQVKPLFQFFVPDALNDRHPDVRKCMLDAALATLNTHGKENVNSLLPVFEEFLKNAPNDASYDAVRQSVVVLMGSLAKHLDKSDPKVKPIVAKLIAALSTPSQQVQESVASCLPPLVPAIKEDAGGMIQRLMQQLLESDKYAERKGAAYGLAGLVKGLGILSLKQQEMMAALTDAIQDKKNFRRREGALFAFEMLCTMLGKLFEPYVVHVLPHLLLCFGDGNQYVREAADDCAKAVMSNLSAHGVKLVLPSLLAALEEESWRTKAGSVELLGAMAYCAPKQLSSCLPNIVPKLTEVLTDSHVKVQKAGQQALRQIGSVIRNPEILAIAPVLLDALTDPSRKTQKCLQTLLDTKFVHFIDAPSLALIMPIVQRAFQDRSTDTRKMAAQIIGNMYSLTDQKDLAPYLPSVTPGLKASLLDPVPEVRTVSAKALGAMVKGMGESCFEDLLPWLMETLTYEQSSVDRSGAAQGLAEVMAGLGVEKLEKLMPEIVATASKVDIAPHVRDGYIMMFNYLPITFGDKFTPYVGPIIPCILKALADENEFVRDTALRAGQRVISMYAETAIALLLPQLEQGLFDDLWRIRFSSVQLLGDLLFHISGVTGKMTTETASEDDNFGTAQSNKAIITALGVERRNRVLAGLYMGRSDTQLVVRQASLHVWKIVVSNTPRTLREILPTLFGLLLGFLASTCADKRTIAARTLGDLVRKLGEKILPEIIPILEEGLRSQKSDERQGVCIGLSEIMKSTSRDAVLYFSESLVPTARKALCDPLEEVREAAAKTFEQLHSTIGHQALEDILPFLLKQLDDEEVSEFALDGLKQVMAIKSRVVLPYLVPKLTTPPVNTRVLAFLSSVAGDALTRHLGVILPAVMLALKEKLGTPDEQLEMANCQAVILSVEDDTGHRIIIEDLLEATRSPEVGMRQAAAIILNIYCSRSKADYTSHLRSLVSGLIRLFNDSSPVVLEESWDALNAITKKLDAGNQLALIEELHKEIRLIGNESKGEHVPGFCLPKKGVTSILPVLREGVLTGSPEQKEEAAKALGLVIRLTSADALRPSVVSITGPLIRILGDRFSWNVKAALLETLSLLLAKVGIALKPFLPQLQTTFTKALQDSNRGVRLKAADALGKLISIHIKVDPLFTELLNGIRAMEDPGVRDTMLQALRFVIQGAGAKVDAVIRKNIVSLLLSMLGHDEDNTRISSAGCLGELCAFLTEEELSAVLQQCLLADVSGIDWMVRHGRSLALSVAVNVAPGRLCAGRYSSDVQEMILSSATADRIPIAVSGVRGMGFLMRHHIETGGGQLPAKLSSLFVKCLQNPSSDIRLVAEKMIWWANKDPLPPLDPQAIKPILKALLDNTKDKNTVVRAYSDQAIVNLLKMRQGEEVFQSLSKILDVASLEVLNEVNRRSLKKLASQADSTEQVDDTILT
Sequence of Microtubule-associated protein 1B (Homo sapiens) (P46821 2-2206 limits assumed): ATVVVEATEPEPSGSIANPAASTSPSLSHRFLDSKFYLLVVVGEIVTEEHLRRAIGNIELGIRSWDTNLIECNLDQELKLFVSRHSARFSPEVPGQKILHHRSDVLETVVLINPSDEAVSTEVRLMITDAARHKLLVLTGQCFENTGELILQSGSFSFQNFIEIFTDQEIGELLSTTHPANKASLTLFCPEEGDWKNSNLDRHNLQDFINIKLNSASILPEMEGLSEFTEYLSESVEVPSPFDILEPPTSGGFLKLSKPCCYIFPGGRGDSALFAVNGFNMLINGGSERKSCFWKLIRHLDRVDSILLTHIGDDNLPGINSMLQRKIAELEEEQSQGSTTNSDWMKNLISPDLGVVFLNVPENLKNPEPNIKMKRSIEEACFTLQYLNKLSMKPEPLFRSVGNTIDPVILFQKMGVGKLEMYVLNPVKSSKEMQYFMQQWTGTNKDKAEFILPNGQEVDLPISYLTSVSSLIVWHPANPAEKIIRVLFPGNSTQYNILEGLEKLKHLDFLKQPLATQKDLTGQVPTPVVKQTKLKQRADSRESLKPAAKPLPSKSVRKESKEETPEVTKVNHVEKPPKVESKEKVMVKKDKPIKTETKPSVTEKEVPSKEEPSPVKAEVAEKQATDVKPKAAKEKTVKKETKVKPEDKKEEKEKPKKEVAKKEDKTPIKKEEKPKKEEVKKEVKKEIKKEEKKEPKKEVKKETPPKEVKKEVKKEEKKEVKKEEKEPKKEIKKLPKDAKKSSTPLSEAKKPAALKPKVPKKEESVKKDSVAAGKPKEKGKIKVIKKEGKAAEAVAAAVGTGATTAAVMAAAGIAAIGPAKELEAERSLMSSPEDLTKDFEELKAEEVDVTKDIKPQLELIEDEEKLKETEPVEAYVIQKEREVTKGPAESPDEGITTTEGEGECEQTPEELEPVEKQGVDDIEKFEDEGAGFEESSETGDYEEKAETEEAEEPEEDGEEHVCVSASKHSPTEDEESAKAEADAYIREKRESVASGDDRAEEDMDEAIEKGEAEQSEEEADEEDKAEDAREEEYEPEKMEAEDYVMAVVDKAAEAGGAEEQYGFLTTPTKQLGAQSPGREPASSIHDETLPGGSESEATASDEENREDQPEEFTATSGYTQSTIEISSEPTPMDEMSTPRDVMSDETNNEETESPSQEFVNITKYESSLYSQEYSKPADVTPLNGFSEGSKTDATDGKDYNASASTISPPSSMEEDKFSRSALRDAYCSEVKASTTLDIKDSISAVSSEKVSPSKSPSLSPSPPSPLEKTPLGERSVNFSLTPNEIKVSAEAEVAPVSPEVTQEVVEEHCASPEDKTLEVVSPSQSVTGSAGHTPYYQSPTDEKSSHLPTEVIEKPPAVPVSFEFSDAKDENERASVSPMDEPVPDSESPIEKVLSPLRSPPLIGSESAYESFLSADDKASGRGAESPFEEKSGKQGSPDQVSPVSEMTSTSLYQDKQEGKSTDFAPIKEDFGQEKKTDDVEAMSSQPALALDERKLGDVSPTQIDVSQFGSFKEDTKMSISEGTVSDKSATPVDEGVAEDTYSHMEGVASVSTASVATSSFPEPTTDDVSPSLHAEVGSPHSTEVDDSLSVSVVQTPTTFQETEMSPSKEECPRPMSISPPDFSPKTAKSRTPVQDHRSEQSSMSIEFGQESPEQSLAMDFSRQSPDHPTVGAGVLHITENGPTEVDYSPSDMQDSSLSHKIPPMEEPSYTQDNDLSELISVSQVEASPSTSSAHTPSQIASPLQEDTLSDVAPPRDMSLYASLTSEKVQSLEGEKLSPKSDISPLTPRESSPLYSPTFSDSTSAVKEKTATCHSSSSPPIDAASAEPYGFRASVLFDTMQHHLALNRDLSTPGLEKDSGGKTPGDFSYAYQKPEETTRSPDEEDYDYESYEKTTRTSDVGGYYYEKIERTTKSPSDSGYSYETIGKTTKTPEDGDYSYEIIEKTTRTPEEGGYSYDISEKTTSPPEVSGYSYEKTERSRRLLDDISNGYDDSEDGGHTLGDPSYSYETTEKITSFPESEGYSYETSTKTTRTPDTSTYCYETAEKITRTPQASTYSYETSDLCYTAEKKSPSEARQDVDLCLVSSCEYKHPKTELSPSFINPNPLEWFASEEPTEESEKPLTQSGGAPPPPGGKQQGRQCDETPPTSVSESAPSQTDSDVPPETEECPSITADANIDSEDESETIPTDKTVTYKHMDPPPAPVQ
Sequence of Microtubule-associated protein 1B (Homo sapiens) (P46821 2207-2468 limits assumed): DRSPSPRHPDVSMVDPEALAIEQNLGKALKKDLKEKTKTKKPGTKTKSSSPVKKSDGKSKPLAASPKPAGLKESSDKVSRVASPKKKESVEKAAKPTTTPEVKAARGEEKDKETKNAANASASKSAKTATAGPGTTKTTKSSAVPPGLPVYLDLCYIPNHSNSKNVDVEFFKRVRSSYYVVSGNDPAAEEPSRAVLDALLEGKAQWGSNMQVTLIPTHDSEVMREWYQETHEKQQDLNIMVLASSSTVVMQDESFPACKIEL

In turn, `C/C=C(\C)C(=O)O[C@H]1C[C@@H](C)[C@]2(O)CC[C@](C)(/C=C3/OC(=O)C(COC(C)=O)=C31)O2` yielded an inhibition at 5 µM in data set [1] of 90%. The inhibition result in data set [2], in data set [7], in data set [8], in data set [9], in data set [10] and in [11] was “Active” throughout. Moreover, the inhibition result in data set [12], in [13], in data set [14], in data set [21], in data set [23] and in data set [24] was “Active” in each case. Also, the outcome in [3], in data set [4], in [5], in data set [15] and in [16] was Active. The fold change (FC) in data set [6] worked out at 0.649. The Activity result in data set [17], in data set [18], in data set [19] and in data set [20] was “Non-toxic” throughout. Besides, the inhibition result in [22] is “Dose-dependent effect”. For the same compound, the result in [25] was inactive.

In data set [1], `C/C=C(\C)C(=O)O[C@H]1C[C@@H](C)[C@]2(OC)CC[C@](C)(/C=C3/OC(=O)C(COC(C)=O)=C31)O2` registered an inhibition at 5 µM of 90%. For the same compound, the inhibition entry in data set [2], in [21], in [23] and in data set [24] was “Active” in each case. Further, the outcome in data set [5] was Active. In addition, the inhibition entry in [22] is “Dose-dependent effect”. Moreover, the outcome in data set [25] was inactive.

Turning to `C/C=C(\C)C(=O)OCC1=C2/C(=C\[C@@]3(C)CC[C@](O)(O3)[C@H](C)C[C@@H]2O)OC1=O`, in [1], testing at 5 µM gave an inhibition of 90%. In addition, the inhibition entry in data set [2], in data set [7], in data set [8], in data set [9], in [10] and in data set [11] was “Active” each time. Also, the inhibition result in [12], in data set [13], in [14], in [21], in [23] and in data set [24] was “Active” throughout. Further, the result in data set [3], in data set [4], in [5], in [15] and in [16] was Active. The fold change (FC) in data set [6] came to 0.413. Also, the Activity result in data set [17], in data set [18], in data set [19] and in data set [20] was “Non-toxic” each time. Besides, the inhibition result in data set [22] is “Dose-dependent effect”. Further, the outcome in [25] was inactive.
